Test results as given in ChEMBL document CHEMBL2331334, “Hybrid furoxanyl N-acylhydrazone derivatives as hits for the development of neglected diseases drug candidates” (Eur J Med Chem, 2013).
≈ marks a conversion by molar mass, not a printed value.

Tests used:
Leishmania amazonensis = experiment: Leishmanicidal activity against axenic amastigote stage of Leishmania amazonensis MHOM/BR/76/LTB-012 assessed as growth inhibition after 72 hrs by MTT assay; assay type: functional, organism-based; details: MHOM/BR/76/LTB-012, 72 h
Procedure, shortened: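 L. amazonensis axenic amastigotes (MHOM/BR/76/LTB-012), weekly passages in MAA/20 at 32 °C, 5% CO2. Seeded in 96-well plates; compounds in DMSO at 100 to 1 final, 72 h. MTT added for 4 h, stopped with 50% isopropanol–10% SDS, 30 min agitation at room temperature, A570. Triplicate; % inhibition versus control, IC50 from several concentrations.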

[1] = Selectivity index, ratio of IC50 for mouse J774.1 cells to IC50 for axenic amastigote stage of Leishmania amazonensis MHOM/BR/76/LTB-012; assay type: toxicity; details: read-out: Ratio IC50
Trypanosoma cruzi [2] = experiment: Trypanosomicidal activity against amastigote stage of Trypanosoma cruzi Tulahuen C4 transfected with beta-D-galactosidase infected in african green monkey Vero cells assessed as growth inhibition incubated 5 days prior to beta-D-galactopyranoside addition measured after 4 to 5 hrs by colorimetric assay; assay type: functional, organism-based
Procedure, shortened: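 VERO monolayer in phenol red-free RPMI 1640 with 10% FCS, infected with 5×10^4 LacZ-transfected Tulahuen C4 trypomastigotes/well, 24 h at 37 °C, 5% CO2. Compounds added for 5 days. CPRG substrate added, 4–5 h at 37 °C, A570. Actives (>50% inhibition) retested in duplicate at 10.0–0.16; IC50 by logarithmic regression versus untreated control.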

Trypanosoma cruzi [3] = experiment: Trypanosomicidal activity against axenic epimastigote stage of Trypanosoma cruzi Tulahuen 2 assessed as growth inhibition; assay type: functional, organism-based
Procedure, shortened: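 Tulahuen 2 epimastigotes grown axenically at 28 °C in BHI-tryptose with 5% FCS, harvested late log phase, 3×10^6/mL in 24-well plates. Compound added from DMSO stock (≤1% DMSO). Growth as A590 at day 0 and day 5; % inhibition from blank-corrected absorbances; ID50 = concentration halving absorbance relative to untreated controls.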

[4] = system: Mycobacterium tuberculosis; experiment: Antimycobacterial activity against Mycobacterium tuberculosis H37Rv assessed as growth inhibition after 5 days by MTT assay; assay type: functional; details: 120 h
Procedure, shortened: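 MTB inoculum made from 20–30-day slant growth in Tween 80/0.2% BSA, adjusted to McFarland No. 1, then diluted in 7H9GC broth (Middlebrook 7H9, glycerol, Casitone, OADC). Final inoculum about 1.2 × 10^6 CFU/mL. Compounds taken from DMSO stock to final 0.4–25 in broth, with a DMSO control. Plates run 5 days at 37 °C, then tetrazolium (MTT)–Tween 80 added for a further 24 h at 37 °C. Read-out is MIC.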

[5] = Cytotoxicity against mouse J774.1 cells assessed as cell viability after 48 hrs by MTT assay; assay type: cell-based; details: J774.1, 48 h
Procedure, shortened: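 J774.1 macrophages in DMEM with 4 mM L-glutamine and 10% heat-inactivated FCS, 5×10^4 cells/well, attached 48 h at 37 °C, 5% CO2. Exposed 48 h to compounds (12.5–400.0 µM) or vehicle. MTT 0.1 mg/mL final, 3 h at 37 °C; formazan dissolved in DMSO/glycine buffer pH 10.5, A560. IC50 by linear regression versus solvent control.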

[6] = Selectivity index, ratio of IC50 for mouse J774.1 cells to IC50 for amastigote stage of Trypanosoma cruzi Tulahuen C4; assay type: toxicity; details: read-out: Ratio IC50
[7] = Selectivity index, ratio of IC50 for mouse J774.1 cells to MIC for Mycobacterium tuberculosis H37Rv; assay type: functional
Procedure, shortened: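 Cytotoxicity: J774.1 macrophages in DMEM with 4 mM L-glutamine and 10% heat-inactivated FCS, seeded at 5 × 10^4/well, attached 48 h at 37 °C, 5% CO2. Exposed 48 h to 12.5–400.0 µM compound or vehicle. MTT at 0.1 mg/mL final for 3 h, formazan dissolved in DMSO/glycine buffer pH 10.5, A560 read. IC50 by linear regression, divided by the MIC against the same MTB strain.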

[8] = Aqueous stability of the compound in Tris.HCl buffer at pH 7.4 at 1 mM after 24 hrs by spectrophotometric analysis; assay type: physicochemical; details: pH 7.4, 24 h, 1000 µM
Procedure, shortened: (§1)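 Compound from DMSO stock, 1 mM final in aqueous buffer (KCl·HCl pH 2, acetate pH 5, Tris·HCl pH 7.4 or 8.3), incubated 37 °C for 24 h. Absorbance spectrum 250–450 nm compared with a freshly prepared, unincubated solution. TLC of ethyl acetate extracts to confirm or exclude decomposition products.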

[9] = Aqueous stability of the compound in Tris.HCl buffer at pH 8.3 at 1 mM after 24 hrs by spectrophotometric analysis; assay type: physicochemical; details: pH 8.3, 24 h, 1000 µM; procedure, shortened: as §1
[10] = Aqueous stability of the compound in KCl.HCl buffer at pH 2 at 1 mM after 24 hrs by spectrophotometric analysis; assay type: physicochemical; details: pH 2, 24 h, 1000 µM; procedure, shortened: as §1
[11] = Aqueous stability of the compound in acetate buffer at pH 5 at 1 mM after 24 hrs by spectrophotometric analysis; assay type: physicochemical; details: pH 5, 24 h, 1000 µM; procedure, shortened: as §1
Plasma = experiment: Metabolic stability in human plasma at pH 3 at 40 uM after 3 hrs; assay type: ADME, cell-free; details: pH 3, 3 h
[12] = Selectivity index, ratio of IC50 for african green monkey Vero cells to IC50 for amastigote stage of Trypanosoma cruzi Tulahuen C4; assay type: toxicity, cell-based; details: read-out: Ratio IC50

| Structure (SMILES) | IC50 (Trypanosoma cruzi [2]) [µM] | IC50 (Trypanosoma cruzi [3]) [µM] | MIC [4] [µM] | IC50 [5] [µM] | Selectivity Index [7] | other results |
| --- | --- | --- | --- | --- | --- | --- |
| Cc1nc2ccccn2c1C(=O)NN | > 52.6 | > 150 | – | – | – | IC50 (Leishmania amazonensis): 29.8 µM; selectivity ratio [1]: > 13 |
| Cc1c(/C=N/NC(=O)c2cccnc2)no[n+]1[O-] | > 40.5 | > 150 | > 101 | > 400 | – | – |
| O=C(N/N=C/c1c(-c2ccccc2)no[n+]1[O-])c1cccnc1 | > 32.4 | 58.9 | 40.5 (≈ 12.5 µg/mL) | 195 | 5 | selectivity ratio [6]: < 6 |
| O=C(N/N=C/c1ccc2no[n+]([O-])c2c1)c1cccnc1 | > 35.3 | 35.5 | 44.2 (≈ 12.5 µg/mL) | 31 | 0.7 | Stability [8]: Stable; Stability [9]: Stable; Stability [10]: Stable; Stability [11]: Stable; Stability (Plasma): Stable; selectivity ratio [6]: < 0.9 |
| Cc1c(/C=N/NC(=O)c2ccc3c(c2)OCO3)no[n+]1[O-] | > 34.5 | > 150 | > 86.2 | 132 | <1.5 | IC50 (Leishmania amazonensis): 3.3 µM; selectivity ratio [1]: 40; selectivity ratio [6]: < 1.5 |
| Cc1nc2ccccn2c1C(=O)N/N=C/c1no[n+]([O-])c1C | > 33.3 | > 150 | > 83.3 | > 400 | – | IC50 (Leishmania amazonensis): 12.6 µM; selectivity ratio [1]: > 32 |
| Cc1nc2ccccn2c1C(=O)N/N=C/c1ccc2no[n+]([O-])c2c1 | > 30.9 | > 150 | 77.2 (≈ 26 µg/mL) | 141 | 1.8 | selectivity ratio [6]: < 4 |
| Cc1[nH]cnc1C(=O)N/N=C/c1no[n+]([O-])c1C | > 40 | > 150 | > 100 | > 400 | – | – |
| Cc1[nH]cnc1C(=O)N/N=C/c1c(-c2ccccc2)no[n+]1[O-] | > 32.1 | > 150 | > 80.1 | > 400 | – | – |
| Cc1c(/C=N/NC(=O)c2cnn(-c3ccccc3)c2)no[n+]1[O-] | > 32.1 | > 150 | > 80.1 | 295 | <4 | – |
| O=C(N/N=C/c1c(-c2ccccc2)no[n+]1[O-])c1cnn(-c2ccccc2)c1 | > 26.7 | > 150 | > 66.8 | 41.7 | <0.6 | – |
| COc1ccc(/C=N/NC(=O)c2no[n+]([O-])c2C)cc1O | – | – | > 85.6 | > 400 | – | IC50 (Leishmania amazonensis): 8.3 µM; selectivity ratio [1]: > 48 |
| Cc1c(/C=N/NC(=O)c2no[n+]([O-])c2C)no[n+]1[O-] | > 37.5 | 81.3 | > 93.6 | > 400 | – | – |
| Cc1c(C(=O)N/N=C/c2c(-c3ccccc3)no[n+]2[O-])no[n+]1[O-] | > 30.3 | 25.1 | > 75.8 | > 400 | – | – |
| Cc1c(C(=O)N/N=C/c2ccc3no[n+]([O-])c3c2)no[n+]1[O-] | > 32.9 | > 150 | 82.2 (≈ 25 µg/mL) | > 400 | >5 | – |
| Cc1c(C(=O)N/N=C/c2ccc(N(C)C)cc2)no[n+]1[O-] | > 34.6 | > 150 | > 86.5 | 129 | <1.5 | selectivity ratio [6]: < 3 |
| Cc1c(C(=O)N/N=C/c2ccc(Br)cc2)no[n+]1[O-] | > 29.6 | > 150 | > 74 | 162 | <2 | selectivity ratio [6]: < 5 |
| Cc1c(C(=O)N/N=C/c2ccco2)no[n+]1[O-] | > 42.4 | > 150 | > 106 | > 400 | – | – |
| Cc1c(C(=O)N/N=C/c2ccc([N+](=O)[O-])s2)no[n+]1[O-] | > 33.7 | 50 | 42.1 (≈ 12.5 µg/mL) | > 400 | >10 | – |
| Cc1c(C(=O)N/N=C/c2ccc([N+](=O)[O-])o2)no[n+]1[O-] | > 35.6 | 50.1 | 44.5 (≈ 12.5 µg/mL) | 68 | 1.5 | selectivity ratio [6]: < 2 |

| Structure (SMILES) | IC50 (Trypanosoma cruzi [2]) [µM] | IC50 (Trypanosoma cruzi [3]) [µM] | MIC [4] [µM] | IC50 [5] [µM] | Selectivity Index [7] | other results |
| --- | --- | --- | --- | --- | --- | --- |
| Cc1c(C(=O)N/N=C/c2ccccc2O)no[n+]1[O-] | > 38.7 | 39.8 | > 95.4 | 246 | <3 | selectivity ratio [6]: < 6 |
| COc1ccc(/C=N/NC(=O)c2no[n+]([O-])c2C)cc1OC | – | – | > 81.6 | > 400 | – | – |
| Cc1c(C(=O)N/N=C/c2ccc3c(c2)OCO3)no[n+]1[O-] | > 34.5 | > 150 | > 86.2 | > 400 | – | – |
| Cc1c(C(=O)N/N=C/c2ccc(C(=O)O)cc2)no[n+]1[O-] | > 34.5 | > 150 | > 86.2 | > 300 | – | – |
| Cc1c(C(=O)N/N=C/c2ccc(C(F)(F)F)cc2)no[n+]1[O-] | > 31.9 | > 150 | > 79.6 | > 400 | – | – |
| NNC(=O)c1ccc2c(c1)OCO2 | > 55.6 | > 150 | – | – | – | – |
| O=C(N/N=C/c1ccc2nonc2c1)c1cccnc1 | > 37.5 | > 150 | > 93.6 | 209 | <2 | selectivity ratio [6]: < 5.5 |
| O=C(N/N=C/c1ccc2nonc2c1)c1ccncc1 | > 37.5 | > 150 | > 93.6 | > 400 | – | – |
| CC(=O)Nc1ccc(/C=N/NC(=O)c2no[n+]([O-])c2C)cc1 | > 33 | > 150 | > 82.5 | 235 | <3 | – |
| Cc1c(C(=O)N/N=C/c2ccc([N+](=O)[O-])cc2)no[n+]1[O-] | > 34.4 | > 150 | > 85.9 | > 300 | – | IC50 (Leishmania amazonensis): 7.9 µM; selectivity ratio [1]: > 38 |
| Cc1c(C(=O)N/N=C/c2ccccc2)no[n+]1[O-] | > 40.7 | 151 | > 102 | > 400 | – | – |
| Cc1c(C(=O)N/N=C/c2cccc(O)c2)no[n+]1[O-] | > 38.2 | > 150 | > 95.4 | > 400 | – | IC50 (Leishmania amazonensis): 4.5 µM; selectivity ratio [1]: > 89 |
| COc1cc(/C=N/NC(=O)c2no[n+]([O-])c2C)cc(OC)c1OC | – | – | > 74.4 | > 300 | – | – |
| Cc1c(C(=O)N/N=C/c2ccccn2)no[n+]1[O-] | > 40.5 | > 150 | > 101 | > 400 | – | – |
| NNC(=O)c1cnn(-c2ccccc2)c1 | > 49.5 | – | – | – | – | – |
| COC(=O)c1no[n+]([O-])c1C | > 62.3 | > 50 | – | – | – | – |
| Cc1c(C(=O)NN)no[n+]1[O-] | > 62.3 | > 50 | – | – | – | – |
| NNC(=O)c1ccncc1 [ISONIAZID] | – | > 150 | 0.4 (≈ 0.0549 µg/mL) | > 400 | >1000 | – |
| NNC(=O)c1cccnc1 [NICOTINIC ACID HYDRAZIDE] | > 73 | > 150 | – | – | – | – |
| CC1CS(=O)(=O)CCN1/N=C/c1ccc([N+](=O)[O-])o1 (stereo not given) [NIFURTIMOX] | 10.4 | – | – | – | – | selectivity ratio [12]: 7.7; selectivity ratio [6]: 27 |
